The subject of assay [1] is HL-60. Nature of the assay: Mean in vitro concentration to inhibit the metabolic activity of HL-60 cells after 4 days of incubation; n=3. In kind it is functional, cell-based. As to conditions: Homo sapiens, HL-60, 96 h. The essentials:
(§1)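 Human HL-60 promyelocytic leukemia cells in RPMI 1640 with 8.25% FCS, 37 °C, 5% CO2. Seeded in triplicate at 12.5×10^4 (2-day) or 3.75×10^4 (4-day) cells/0.5 mL. Drug in DMSO (0.2% final), serial dilutions.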

Assay [2] deals with HL-60. Nature of the assay: Mean in vitro concentration to inhibit the metabolic activity of HL-60 cells after 2 days of incubation; n=3. In kind it is functional, cell-based. As to conditions: Homo sapiens, HL-60, 48 h. The essentials: as §1

The record followed here is ChEMBL document CHEMBL1141085, “Imidazole-4,5-dicarboxamide derivatives with antiproliferative activity against HL-60 cells” (J Med Chem, 2005).

Where only a bound is given, the exact number is not on record here.

As to `CCCN(CCC)C(=O)c1[nH]cnc1C(=O)Nc1ccc(Cl)c(Cl)c1`, the IC50 (usually the concentration that inhibits the measured activity by half) in assay [1] stood at 38.9 µM; in assay [2], 379 µM.
`O=C(NCc1ccc(-c2ccccc2)cc1)c1nc[nH]c1C(=O)Nc1ccc(Cl)c(Cl)c1`: the results for the IC50 in assay [1] and in assay [2] were 2.9 µM and 7 µM, respectively.
The matching figures for `C[C@@H](NC(=O)c1[nH]cnc1C(=O)Nc1ccccc1)C(=O)OC(C)(C)C`: 2.7 µM and 4.7 µM.
Turning to `C[C@@H](c1ccccc1)N(C)C(=O)c1[nH]cnc1C(=O)Nc1ccc(Cl)c(Cl)c1`, the IC50 in assay [1] was 56 µM; in assay [2] it was 75.5 µM.
On to `CC(C)CNC(=O)c1[nH]cnc1C(=O)Nc1ccc(Cl)c(Cl)c1`, for which the IC50 came to 7.2 µM in assay [1] and 14.7 µM in assay [2].
On to `COc1ccc(CNC(=O)c2[nH]cnc2C(=O)Nc2ccc(Cl)c(Cl)c2)cc1`, for which the results for the IC50 in assay [1] and in assay [2] were 18.3 µM and 24.3 µM, respectively.
Turning to `Cc1ccc(NC(=O)c2nc[nH]c2C(=O)N[C@H](C)C(=O)OC(C)(C)C)cc1`, the IC50 in assay [1] amounted to 3.5 µM; in assay [2], 6.3 µM.
The matching figures for `O=C(Nc1ccc(Cl)c(Cl)c1)c1nc[nH]c1C(=O)NCc1ccc(Cl)cc1`: 8.8 µM and 16.2 µM.
Take `COC(=O)[C@@H](C)NC(=O)c1[nH]cnc1C(=O)Nc1ccc(Cl)c(Cl)c1`: the IC50 in assay [1] and in assay [2] was greater than 62.5 µM throughout.
As for `O=C(NC1CCCCC1)c1nc[nH]c1C(=O)Nc1ccc(Cl)c(Cl)c1`, the results for the IC50 in assay [1] and in assay [2] were 12.3 µM and 33.1 µM, respectively.
As for `COC(=O)[C@@H](NC(=O)c1[nH]cnc1C(=O)Nc1ccc(Cl)c(Cl)c1)c1ccccc1`, the IC50 worked out at 6.8 µM in assay [1] and 13.2 µM in assay [2].
For the compound `C[C@H](NC(=O)c1[nH]cnc1C(=O)Nc1ccc(Cl)c(Cl)c1)c1ccccc1`, the IC50 amounted to 5.9 µM in assay [1] and 9.2 µM in assay [2].
Taken in the same sequence, the figures for `COC(=O)[C@@H](NC(=O)c1[nH]cnc1C(=O)Nc1ccc(Cl)c(Cl)c1)C(C)C` were greater than 62.5 µM and greater than 62.5 µM.
Regarding `COC(=O)[C@H](NC(=O)c1[nH]cnc1C(=O)Nc1ccc(Cl)c(Cl)c1)c1ccccc1`, the figures for the IC50 in assay [1] and in assay [2] were 10.8 µM and 17.3 µM, respectively.
Taken in the same sequence, the figures for `Cc1ccc(CNC(=O)c2[nH]cnc2C(=O)Nc2ccc(Cl)c(Cl)c2)cc1` were 15.2 µM and 21.4 µM.
Take `C[C@@H](NC(=O)c1[nH]cnc1C(=O)Nc1ccc(Cl)c(Cl)c1)c1ccccc1`: the IC50 in assay [1] stood at 5.9 µM; in assay [2], 8.8 µM.
Regarding `C[C@@H](NC(=O)c1[nH]cnc1C(=O)Nc1ccc(Cl)cc1)C(=O)OC(C)(C)C`, the IC50 amounted to 3.3 µM in assay [1] and 6.6 µM in assay [2].
As for `COC(=O)[C@H](NC(=O)c1[nH]cnc1C(=O)Nc1ccc(Cl)c(Cl)c1)C(C)C`, the IC50 in assay [1] amounted to 4.9 µM; in assay [2] it was 8.5 µM.
The matching figures for `CCCCCCNC(=O)c1[nH]cnc1C(=O)Nc1ccc(Cl)c(Cl)c1`: 7.8 µM and 14.6 µM.
Taken in the same sequence, the figures for `O=C(NCc1ccccc1)c1nc[nH]c1C(=O)Nc1ccc(Cl)c(Cl)c1` were 7.4 µM and 11.5 µM.
As for `COc1ccc(NC(=O)c2[nH]cnc2C(=O)N[C@H](C)C(=O)OC(C)(C)C)cc1`, the results for the IC50 in assay [1] and in assay [2] were 3.1 µM and 6 µM, respectively.
Taken in the same sequence, the figures for `C[C@@H](NC(=O)c1[nH]cnc1C(=O)Nc1ccc(Cl)c(Cl)c1)C(=O)OC(C)(C)C` were 2.5 µM and 4.6 µM.
With `C[C@H](NC(=O)c1[nH]cnc1C(=O)Nc1ccc(Cl)c(Cl)c1)C(=O)OC(C)(C)C`, the results for the 50% inhibitory concentration (IC50) in assay [1] and in assay [2] were 2.4 µM and 4.9 µM, respectively.
With `C[C@H](c1ccccc1)N(C)C(=O)c1[nH]cnc1C(=O)Nc1ccc(Cl)c(Cl)c1`, the IC50 in assay [1] was found to be 68.8 µM; in assay [2], 89.4 µM.
For `CC(C)(C)OC(=O)CNC(=O)c1[nH]cnc1C(=O)Nc1ccc(Cl)c(Cl)c1`, the IC50 in assay [1] came to 25.4 µM; in assay [2] it was 49.8 µM.
Taken in the same sequence, the figures for `O=C(NCCc1ccccc1)c1nc[nH]c1C(=O)Nc1ccc(Cl)c(Cl)c1` were 13.2 µM and 17.7 µM.
In the case of `CCOC(=O)c1ccc(NC(=O)c2[nH]cnc2C(=O)N[C@H](C)C(=O)OC(C)(C)C)cc1`, the IC50 in assay [1] was found to be 3.7 µM; in assay [2], 6.3 µM.
For the compound `C[C@@H](NC(=O)c1[nH]cnc1C(=O)Nc1cccc(Cl)c1)C(=O)OC(C)(C)C`, the IC50 in assay [1] was found to be 2.9 µM; in assay [2] it was 8.2 µM.
